Consider 50 molecules from ChEMBL document CHEMBL3232920, “Targeting carnitine biosynthesis: discovery of new inhibitors against γ-butyrobetaine hydroxylase” (J Med Chem, 2014).

One may read the IC50 as the concentration that gives 50% inhibition. Broadly, the Kd is the concentration at which binding is half-saturated. Higher therefore signals a looser complex.

In one experiment the target is T1, Gamma-butyrobetaine dioxygenase (Homo sapiens) (UniProt O75936).
T1 sequence (whole entry): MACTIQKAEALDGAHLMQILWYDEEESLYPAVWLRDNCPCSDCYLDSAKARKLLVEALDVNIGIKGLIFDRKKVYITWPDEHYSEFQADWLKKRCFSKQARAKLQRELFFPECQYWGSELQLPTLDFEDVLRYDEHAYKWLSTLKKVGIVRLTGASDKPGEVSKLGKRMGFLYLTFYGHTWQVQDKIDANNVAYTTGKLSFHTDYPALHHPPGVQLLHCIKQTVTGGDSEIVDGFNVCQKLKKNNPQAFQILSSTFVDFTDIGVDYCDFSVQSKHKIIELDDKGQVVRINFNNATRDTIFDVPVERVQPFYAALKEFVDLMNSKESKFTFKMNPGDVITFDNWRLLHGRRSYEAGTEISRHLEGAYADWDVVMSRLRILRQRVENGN
Description: Ratio of mildronate IC50 to compound IC50 for human recombinant BBOX.
As to `C=C[N+](C)(C)NCCC(=O)[O-]`, the Ratio IC50 was 9.

Regarding `CC(CCC(=O)[O-])[N+](C)(C)C` (stereo not given), the Ratio IC50 was determined as 3.

Regarding `CN(CCC(=O)[O-])[N+](C)(C)C`, the Ratio IC50 was determined as 3.

Another experiment concerns the target T2, Gamma-butyrobetaine dioxygenase (Homo sapiens, UniProt O75936).
T2 sequence (O75936 whole entry): T1 sequence (whole entry)
The experiment can be described thus: Inhibition of human recombinant BBOX expressed in Saccharomyces cerevisiae AH22 assessed as formation of carnitine from gamma-butyrobetaine preincubated for 15 mins measured after 30 mins by UPLC-MS/MS analysis. A digest of the protocol: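 His-tagged BBOX purified by Ni affinity, desalting and Mono Q; tag cut with TEV. Assay (0.2 mL) held 20 mM K phosphate pH 7.0, 20 mM KCl, 3 mM 2-oxoglutarate, 0.25 mM Fe(II), 10 mM ascorbate, catalase and 0.6 μg enzyme. Screen at 100 or 1000 μM, then 6–8 concentrations. GBB 200 μM added after preincubation, 37 °C; stopped with cold acetonitrile/methanol. Logistic-fit IC50, mean ± SD of three experiments.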
As to `C[N+](C)(CCCC(=O)[O-])CC1CCC1`, the IC50 was over 1000 µM.

Turning to `C[N+](C)(CCCC(=O)[O-])C1CC1`, the IC50 amounted to 2.1 µM.

Consider `CCCC[N+](C)(C)CCCC(=O)[O-]`, for which the concentration for half-maximal inhibition (IC50) is over 1000 µM.

For `C[N+](C)(CCO)CCCC(=O)[O-]`, the half-inhibitory concentration (IC50) is 1000 µM.

Turning to `CC[N+](C)(C)CCC[PH](=O)[O-]`, the IC50 was determined as 0.53 µM.

Regarding `C[N+](C)(C)NCCP(=O)(O)O`, the half-maximal inhibitory concentration (IC50) is 117 µM.

For the molecule `C=CC[N+](C)(C)NCCC(=O)[O-]`, the concentration for half-maximal inhibition (IC50) turned out to be 119 µM.

On to `C[N+](C)(C)C/C=C/C(=O)[O-]`, for which the IC50 was 3.8 µM.

Take `C[N+](C)(CBr)CCCC(=O)[O-]`: the concentration for half-maximal inhibition (IC50) was over 1000 µM.

For `C[N+](C)(CCO)NCCC(=O)[O-]`, the IC50 came to 1000 µM.

Turning to `C[N+](C)(C)CCCP(=O)(O)O`, the half-maximal inhibitory concentration (IC50) came out at 0.1 µM.

As to `C=C[N+](C)(C)NCCC(=O)[O-]`, the 50% inhibitory concentration (IC50) was found to be 6.8 µM.

In the case of `C[N+](C)(C)CCCCC(=O)[O-]`, the IC50 was over 1000 µM.

As for `CC[N+](C)(CC)CCCC(=O)[O-]`, the half-inhibitory concentration (IC50) is 100 µM.

`C[N+](C)(CCCC(=O)[O-])C1CCCC1`: the IC50 is over 1000 µM.

With `CC[N+](C)(C)NCCC(=O)[O-]`, the half-maximal inhibitory concentration (IC50) stood at 140 µM.

On to `CC[N+](C)(C)N(C)CCC(=O)[O-]`, for which the IC50 was determined as 7.2 µM.

As to `C[N+](C)(CI)CCCC(=O)[O-]`, the IC50 turned out to be 1000 µM.

On to `C[N+](C)(CCF)CCCC(=O)O`, for which the 50% inhibitory concentration (IC50) was determined as 0.61 µM.

On to `C[N+](C)(CCN)NCCC(=O)[O-]`, for which the half-inhibitory concentration (IC50) is over 1000 µM.

With `CC(CCC(=O)[O-])[N+](C)(C)C` (stereo not given), the 50% inhibitory concentration (IC50) is 343 µM.

Turning to `C[N+]1(CCCC(=O)O)CCCC1`, the IC50 is 0.49 µM.

As for `C[N+](C)(C)CCCc1nnn[nH]1`, the concentration for half-maximal inhibition (IC50) was over 1000 µM.

With `CCN(CCC(=O)[O-])[N+](C)(C)C`, the IC50 worked out at 2.8 µM.

Turning to `C#CC[N+](C)(C)CCCC(=O)[O-]`, the half-inhibitory concentration (IC50) turned out to be 1.4 µM.

As for `C#CC[N+](C)(C)NCCC(=O)O`, the 50% inhibitory concentration (IC50) is 24 µM.

With `C[N+](C)(C)CCCS(=O)(=O)[O-]`, the concentration for half-maximal inhibition (IC50) came out at 1.7 µM.

As to `O=C(O)CCCN1CCCC1`, the IC50 was 1000 µM.

Take `C[N+](C)(C)C1CCCC(C(=O)[O-])C1` (stereo not given): the IC50 was over 1000 µM.

As for `C[N+](C)(C)CC(Cl)CC(=O)O` (stereo not given), the IC50 amounted to 459 µM.

Regarding `C[N+](C)(CCCl)NCCC(=O)O`, the IC50 came to 10.2 µM.

Regarding `C[N+](C)(CCCC(=O)[O-])CC1CC1`, the 50% inhibitory concentration (IC50) is over 1000 µM.

Turning to `C[N+](C)(CCCl)CCCC(=O)O`, the 50% inhibitory concentration (IC50) was 0.26 µM.

On to `CC[N+](C)(C)CCCS(=O)(=O)[O-]` [ETHYL DIMETHYL AMMONIO PROPANE SULFONATE], for which the 50% inhibitory concentration (IC50) was determined as 6.7 µM.

`C[S+](C)CCCC(=O)[O-]`: the IC50 was 388 µM.

For `CC[N+](C)(CC)NCCC(=O)O`, the IC50 is over 1000 µM.

Take `CC[N+](C)(C)CCCC(=O)[O-]`: the half-maximal inhibitory concentration (IC50) was 3.3 µM.

For `COC[N+](C)(C)CCCC(=O)[O-]`, the IC50 is over 1000 µM.

Regarding `C[N+](C)(CCCC(=O)[O-])Cc1ccccc1`, the half-inhibitory concentration (IC50) is over 1000 µM.

Turning to `CC(C)[N+](C)(C)NCCC(=O)[O-]`, the half-maximal inhibitory concentration (IC50) is over 1000 µM.

With `CC(C)[N+](C)(C)CCCC(=O)[O-]`, the IC50 came out at 5.7 µM.

Turning to `C[N+](C)(C)NCCS(=O)(=O)[O-]`, the IC50 is 87 µM.

For `CCC[N+](C)(C)CCCC(=O)[O-]`, the IC50 was over 1000 µM.

Consider `C=C[N+](C)(C)CCCC(=O)[O-]`, for which the IC50 worked out at 127 µM.

As to `CCC[N+](C)(C)N(C)CCC(=O)[O-]`, the IC50 was found to be 3.1 µM.

For `C[N+](C)(CCCC(=O)[O-])C1CCC1`, the IC50 worked out at 0.81 µM.

Turning to `C=CC[N+](C)(C)CCCC(=O)[O-]`, the IC50 is 2.7 µM.

In the case of `C[N+](C)(CCl)CCCC(=O)[O-]`, the half-inhibitory concentration (IC50) was determined as 268 µM.

On to `C[N+](C)(C)CCC[PH](=O)[O-]`, for which the IC50 was 0.52 µM.

Consider `CN(CCC(=O)[O-])[N+](C)(C)C`, for which the IC50 was determined as 0.09 µM.

A further experiment deals with T2, Gamma-butyrobetaine dioxygenase. Description: Binding affinity to purified human BBOX by isothermal titration calorimetry analysis. In outline:
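Human BBOX, purified and dialyzed, in 50 mM HEPES pH 7.4 with 100 mM KCl; cofactors and ligands dissolved in the same dialysate. N-oxalylglycine replaced 2-oxoglutarate and Ni(II) replaced Fe(II). Enzyme 26–75 μM per subunit. ITC at 25 °C: 0.2 μL first injection (discarded), then 19 × 2.0 μL. Dilution heats subtracted, low-c fitting, ≥3 repeats.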
(In general: ITC needs no label: the signal is the heat of the interaction.)
In turn, `CC(CCC(=O)[O-])[N+](C)(C)C` (stereo not given) had a dissociation constant (Kd) of 4.1 µM.

`CN(CCC(=O)[O-])[N+](C)(C)C` registered a Kd of 9.3 µM. Compared with the last molecule, the Kd is about 2.3-fold higher.
